In ChEMBL document CHEMBL1129953, “Heteroaromatic analogs of 1-[2-(diphenylmethoxy)ethyl]- and 1-[2-[bis(4-fluorophenyl)methoxy]ethyl]-4-(3-phenylpropyl)piperazines (GBR 12935 and GBR 12909) as high-affinity dopamine reuptake inhibitors” (J Med Chem, 1997):

What was measured:
[1] = molecular target: T1, Monoamine transporters; serotonin & dopamine (Rattus norvegicus) (UniProt P31652+P23977); experiment: Ratio of binding affinity on SERT with respect to DA; assay type: protein assay
[2] = molecular target: T2, Sodium-dependent serotonin transporter (Rattus norvegicus, UniProt P31652); experiment: Binding affinity at the serotonin transporter using [125I]RTI-55 in rat caudate membranes.; assay type: cell membranes
T2 sequence (P31652 whole entry): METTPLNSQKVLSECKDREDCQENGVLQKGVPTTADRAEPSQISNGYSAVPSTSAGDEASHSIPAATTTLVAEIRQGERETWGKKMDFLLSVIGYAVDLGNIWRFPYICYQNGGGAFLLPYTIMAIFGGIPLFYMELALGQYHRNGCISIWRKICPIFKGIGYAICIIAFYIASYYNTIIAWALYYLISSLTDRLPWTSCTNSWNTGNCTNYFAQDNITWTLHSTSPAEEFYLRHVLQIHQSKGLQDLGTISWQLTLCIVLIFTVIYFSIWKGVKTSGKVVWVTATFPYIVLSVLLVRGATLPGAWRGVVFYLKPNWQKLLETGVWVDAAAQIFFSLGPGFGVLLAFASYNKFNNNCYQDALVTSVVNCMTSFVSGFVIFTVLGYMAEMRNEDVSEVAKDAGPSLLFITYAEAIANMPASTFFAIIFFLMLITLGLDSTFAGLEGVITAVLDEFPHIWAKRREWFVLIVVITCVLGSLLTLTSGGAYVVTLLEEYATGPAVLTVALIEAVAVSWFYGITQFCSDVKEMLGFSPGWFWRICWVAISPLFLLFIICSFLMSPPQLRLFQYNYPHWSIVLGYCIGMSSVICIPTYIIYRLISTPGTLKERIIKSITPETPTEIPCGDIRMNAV
Summary of the method: (§1)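 Triplicate incubation 18–24 h at 4 °C, then filtration over PEI-presoaked GF/B filters. Eight-point inhibition curves (90–10% of control) give the IC50.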

[3] = molecular target: T3, Sodium-dependent dopamine transporter (Rattus norvegicus, UniProt P23977); experiment: Binding affinity at the dopamine transporter using [125I]RTI-55 in rat caudate membranes.; assay type: cell membranes
T3 sequence (P23977 whole entry): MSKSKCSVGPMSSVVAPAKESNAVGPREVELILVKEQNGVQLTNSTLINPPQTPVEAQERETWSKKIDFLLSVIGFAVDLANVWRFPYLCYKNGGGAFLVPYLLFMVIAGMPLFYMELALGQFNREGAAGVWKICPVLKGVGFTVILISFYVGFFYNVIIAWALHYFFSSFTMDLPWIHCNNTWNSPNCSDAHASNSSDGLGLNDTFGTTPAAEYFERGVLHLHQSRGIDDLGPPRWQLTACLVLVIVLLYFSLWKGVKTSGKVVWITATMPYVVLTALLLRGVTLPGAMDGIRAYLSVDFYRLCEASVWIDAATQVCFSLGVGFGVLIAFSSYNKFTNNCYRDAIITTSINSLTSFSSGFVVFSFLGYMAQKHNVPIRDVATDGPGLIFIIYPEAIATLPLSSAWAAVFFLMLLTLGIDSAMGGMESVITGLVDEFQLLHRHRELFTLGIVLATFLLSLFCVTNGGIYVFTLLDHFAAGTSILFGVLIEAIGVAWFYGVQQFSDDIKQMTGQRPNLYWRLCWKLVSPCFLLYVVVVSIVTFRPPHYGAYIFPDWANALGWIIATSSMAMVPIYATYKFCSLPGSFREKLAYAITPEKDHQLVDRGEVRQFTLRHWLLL
Summary of the method: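 [125I]RTI-55 at 0.01 nM (SA 2200 Ci/mmol). […] Incubated in triplicate 18–24 h at 4 °C to equilibrium. Filtered over PEI-presoaked GF/B filters. Eight-point inhibition curves spanning 90% to 10% of control. IC50 reported.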

[4] = molecular target: T1, Monoamine transporters; serotonin & dopamine (Rattus norvegicus); experiment: Ratio of reuptake inhibition of 5-HT with respect to DA; assay type: functional
[5] = molecular target: T3, Sodium-dependent dopamine transporter; experiment: Reuptake inhibition at the dopamine transporter labeled with radioligand [3H]dopamine on synaptosomes obtained from rat caudate.; assay type: functional, subcellular, Brain
Summary of the method: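 Rat caudate synaptosomes (10% sucrose homogenate, 1000g supernatant). [3H]DA at 5 nM final in Krebs-phosphate buffer pH 7.4 with ascorbic acid and 50 μM pargyline. Incubated 15 min at 25 °C. Nonspecific uptake defined with 1 μM GBR 12909. Filtered over GF/B filters and counted. IC50 reported.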

[6] = molecular target: Sodium-dependent dopamine transporter (Rattus norvegicus) (UniProt P23977); experiment: Ratio of reuptake inhibition on DA with respect to binding affinity of DA; assay type: functional
Chain of Sodium-dependent dopamine transporter (Rattus norvegicus) (P23977 whole entry): as above

[7] = molecular target: T2, Sodium-dependent serotonin transporter; experiment: Binding affinity was determined at the Serotonin transporter labeled with radioligand [125 I] RTI-55; summary of the method: as §1
[8] = molecular target: T3, Sodium-dependent dopamine transporter; experiment: Binding affinity was determined at the dopamine transporter labeled with radioligand [125 I] RTI-55
Summary of the method: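 Incubated in triplicate 18–24 h at 4 °C to equilibrium. Filtered over PEI-presoaked GF/B filters. Eight-point inhibition curves spanning 90% to 10% of control. IC50 reported.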

[9] = Sigma receptor binding was determined by labeling with radioligand [3H](+)-pentazocine on frozen membranes obtained from frozen guinea pig brain
[10] = molecular target: T3, Sodium-dependent dopamine transporter; experiment: Binding affinity was determined at the dopamine transporter labeled with radioligand [125 I] RTI-55 in nonstandard conditions
Summary of the method: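 Run on rat caudate synaptosomes in Krebs-phosphate buffer with 1 mg/mL BSA. Drug preincubated 60 min at 25 °C, then 10 pM [125I]RTI-55 added for 20 min at 25 °C. Filtered over PEI-presoaked GF/B filters. Nonspecific binding defined with 1 μM GBR 12909. Mean ± SD of three independent experiments.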

[11] = molecular target: T3, Sodium-dependent dopamine transporter; experiment: Reuptake inhibition was determined at the dopamine transporter labeled with radioligand [3H]dopamine in nonstandard conditions on brain membranes obtained from rat; assay type: functional, Membrane
Summary of the method: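 Synaptosomes preincubated with drug 60 min at 25 °C in Krebs-phosphate buffer with 1 mg/mL BSA. 5 nM [3H]DA then added for 20 min at 25 °C. Nonspecific uptake defined with 1 μM GBR 12909. Stopped by filtration. Mean ± SD of three independent experiments.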

T1 sequence (P23977 whole entry, looked up): as the sequence (P23977 whole entry) above
T1 sequence (P31652 whole entry, looked up): as the sequence (P31652 whole entry) above

SMILES | Ratio [1] | IC50 [2] [nM] | IC50 [3] [nM] | Ratio [4] | IC50 [5] [nM] | Ratio [6] | IC50 [7] [nM] | IC50 [8] [nM] | IC50 [9] [nM] | IC50 [10] [nM] | IC50 [11] [nM]
c1ccc(C(OCCN2CCN(CCCc3cccs3)CC2)c2ccccc2)cc1 | 162 | 842 | 5.2 | 205 | 9.7 | 1.9 | – | – | – | – | –
c1ccc(C(OCCN2CCN(Cc3cc4ccccc4s3)CC2)c2ccccc2)cc1 | 131 | 2420 | 18 | 184 | 19 | 1.1 | – | – | – | – | –
Fc1ccc(C(OCCN2CCN(Cc3nc4ccccc4[nH]3)CC2)c2ccc(F)cc2)cc1 | 17 | 256 | 15 | 40 | 20 | 1.3 | – | – | – | – | –
Fc1ccc(C(OCCN2CCN(Cc3cnc4ccccc4c3)CC2)c2ccc(F)cc2)cc1 | 30 | 485 | 16 | 12 | 74 | 4.6 | – | – | – | – | –
Fc1ccc(C(OCCN2CCN(CCCc3cccnc3)CC2)c2ccc(F)cc2)cc1 | 175 | – | – | 321 | 20 | 1.3 | 2800 | 16 | – | – | –
Fc1ccc(C(OCCN2CCN(C/C=C/c3cccnc3)CC2)c2ccc(F)cc2)cc1 | 25 | – | – | 46 | 14.5 | 1.1 | 334 | 13.6 | – | – | –
c1ccc(CCCN2CCN(CCOC(c3ccccc3)c3ccccc3)CC2)cc1 | – | – | – | – | – | – | – | – | 17 | – | –
Fc1ccc(C(OCCN2CCN(CCCc3cccs3)CC2)c2ccc(F)cc2)cc1 | 32 | – | – | 55 | 6.1 | 1.8 | 105 | 3.3 | – | – | –
Fc1ccc(C(OCCN2CCN(Cc3cccc4ccccc34)CC2)c2ccc(F)cc2)cc1 | 8 | 243 | 31 | < 1 | 312 | 10.1 | – | – | – | – | –
c1ccc(C(OCCN2CCN(Cc3nc4ccccc4[nH]3)CC2)c2ccccc2)cc1 | 41 | 1880 | 46 | 110 | 37 | 0.8 | – | – | – | – | –
Fc1ccc(C(OCCN2CCN(Cc3cc4ccccc4s3)CC2)c2ccc(F)cc2)cc1 | 121 | 495 | 4.1 | 36 | 34 | 8.3 | – | – | – | – | –
Fc1ccc(C(OCCN2CCN(CCCc3nc4ccccc4[nH]3)CC2)c2ccc(F)cc2)cc1 | 11 | 28 | 2.5 | 9 | 8.1 | 3.2 | – | – | – | – | –
Fc1ccc(C(OCCN2CCN(Cc3ccc4ccccc4n3)CC2)c2ccc(F)cc2)cc1 | < 1 | 51 | 56 | 3 | 106 | 1.9 | – | – | – | – | –
Fc1ccc(C(OCCN2CCN(C/C=C/c3ccco3)CC2)c2ccc(F)cc2)cc1 | 62 | – | – | 61 | 7.2 | 4 | 109 | – | – | – | –
Fc1ccc(C(OCCN2CCN(C/C=C/c3cccs3)CC2)c2ccc(F)cc2)cc1 | 40 | – | – | 29 | 13 | 5.9 | 88 | 2.2 | – | – | –
c1ccc(C(OCCN2CCN(Cc3ccc4ccccc4n3)CC2)c2ccccc2)cc1 | 10 | 1990 | 199 | 21 | 192 | 1 | – | – | – | – | –

SMILES | Ratio [1] | IC50 [2] [nM] | IC50 [3] [nM] | Ratio [4] | IC50 [5] [nM] | Ratio [6] | IC50 [7] [nM] | IC50 [8] [nM] | IC50 [9] [nM] | IC50 [10] [nM] | IC50 [11] [nM]
C(=C\c1cccs1)/CN1CCN(CCOC(c2ccccc2)c2ccccc2)CC1 | 184 | 1170 | 6.4 | 200 | 10 | 1.6 | – | – | – | – | –
Fc1ccc(C(OCCN2CCN(CCCc3ccco3)CC2)c2ccc(F)cc2)cc1 | 35 | – | – | 52 | 7.9 | 1.3 | 204 | 5.9 | – | – | –
C(=C\c1cccnc1)/CN1CCN(CCOC(c2ccccc2)c2ccccc2)CC1 | 61 | 2760 | 44 | 57 | 64 | 1.5 | – | – | – | – | –
Fc1ccc(C(OCCN2CCN(Cc3ccc4ncccc4c3)CC2)c2ccc(F)cc2)cc1 | 9 | 551 | 62 | – | – | 1.2 | – | – | – | – | –
Fc1ccc(C(OCCN2CCN(Cc3cc4ccccc4[nH]3)CC2)c2ccc(F)cc2)cc1 | 163 | 119 | 0.7 | 39 | 13 | 18.6 | – | – | – | 2.94 | 1.86
c1ccc(C(OCCN2CCN(CCCc3nc4ccccc4[nH]3)CC2)c2ccccc2)cc1 | 13 | 309 | 23 | 39 | 17 | 0.7 | – | – | – | – | –
Fc1ccc(C(OCCN2CCN(Cc3ccc4ccccc4c3)CC2)c2ccc(F)cc2)cc1 | 39 | 312 | 8 | 20 | 30 | 3.8 | – | – | – | – | –
c1ccc(C(OCCN2CCN(CCCc3cccnc3)CC2)c2ccccc2)cc1 | 31 | 2420 | 78 | 53 | 70 | 0.9 | – | – | – | – | –
c1ccc(C(OCCN2CCN(Cc3ccc4ncccc4c3)CC2)c2ccccc2)cc1 | 4 | 845 | 190 | 12 | 140 | 0.7 | – | – | – | – | –
c1ccc(C(OCCN2CCN(Cc3cc4ccccc4[nH]3)CC2)c2ccccc2)cc1 | 619 | 668 | 1.1 | 241 | 8.8 | 8 | – | – | – | 2.19 | 2.62
c1ccc(C(OCCN2CCN(Cc3cnc4ccccc4c3)CC2)c2ccccc2)cc1 | 16 | 1160 | 72 | 27 | 111 | 1.5 | – | – | – | – | –
c1ccc(C(OCCN2CCN(Cc3cccc4ccccc34)CC2)c2ccccc2)cc1 | 3 | 336 | 114 | < 1 | 406 | 3.6 | – | – | – | – | –
c1ccc(C(OCCN2CCN(Cc3cc4ccccc4o3)CC2)c2ccccc2)cc1 | 110 | 1890 | 17 | 136 | 22 | 1.3 | – | – | – | 43.6 | 31
C(=C\c1ccco1)/CN1CCN(CCOC(c2ccccc2)c2ccccc2)CC1 | 367 | 1840 | 5 | 281 | 9.6 | 1.9 | – | – | – | – | –
c1ccc(C(OCCN2CCN(CCCc3ccco3)CC2)c2ccccc2)cc1 | 234 | 1520 | 6.5 | 300 | 8.5 | 1.3 | – | – | – | – | –
Fc1ccc(C(OCCN2CCN(Cc3cc4ccccc4o3)CC2)c2ccc(F)cc2)cc1 | 45 | 286 | 6.4 | 41 | 18.6 | 2.9 | – | – | – | 17.8 | 12.3
